Test results taken from ChEMBL document CHEMBL3098000, “Imatinib analogs as potential agents for PET imaging of Bcr-Abl and c-KIT expression at a kinase level” (Bioorg Med Chem, 2014).
Values belong to the compound of their own block, whether it stands above or below them.

Key:
[1] = Drug uptake in human wild-type U87 cells incubated for 1 to 2 hrs measured after drug washout
[2] = Drug uptake in mouse digestive tract xenografted with human K562 cells expressing Bcr-Abl at 100 uCi, iv after 15 to 120 mins by PET analysis; type: ADME, organism-based; conditions: in vivo
Method in brief: (§1)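 Nude mice carried K562, U87 or U87WT tumor cells injected in Matrigel (200 μl) into the dorsal shoulder areas. [18F]STI-571, labeled by nucleophilic substitution, was given at 100 μCi/mouse i.v. MicroPET imaging was done at 30, 60 and 90 min, with images also shown at 60 and 120 min. Some mice were sacrificed at 60 or 90 min for tissue sampling and autoradiography.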

[3] = Drug uptake in mouse digestive tract xenografted with human U87WT cells expressing human wild type c-KIT at 100 uCi, iv after 15 to 120 mins by PET analysis; type: ADME, organism-based; conditions: in vivo
Method in brief: as §1

[4] = Drug uptake in mouse right shoulder xenografted with human U87 cells at 100 uCi, iv after 15 to 120 mins by PET analysis; type: ADME, organism-based, U-87MG ATCC; conditions: in vivo, in the assay text read “U87WT cells” for “U87 cells”
Method in brief: as §1

[5] = system: Intestine; assay: Drug uptake in intestine of mouse xenografted with human U87WT cells expressing human wild type c-KIT at 100 uCi, iv after 60 to 120 mins by PET analysis; type: ADME, organism-based; conditions: in vivo
Method in brief: as §1

[6] = system: Tumour; assay: Drug uptake in tumor of mouse xenografted with human U87WT cells expressing human wild type c-KIT at 100 uCi, iv after 60 to 120 mins by PET analysis; type: ADME, organism-based, Neoplasm; conditions: in vivo
Method in brief: as §1

[7] = system: Liver; assay: Drug uptake in liver of mouse xenografted with human K562 cells expressing Bcr-Abl at 100 uCi, iv after 60 to 120 mins by PET analysis; type: ADME, organism-based; conditions: in vivo
Method in brief: as §1

[8] = system: Intestine; assay: Drug uptake in intestine of mouse xenografted with human U87 cells at 100 uCi, iv after 60 to 120 mins by PET analysis; type: ADME, organism-based, U-87MG ATCC; conditions: in vivo
Method in brief: as §1

[9] = system: Tumour; assay: Drug uptake in tumor of mouse xenografted with human U87 cells at 100 uCi, iv after 60 to 120 mins by PET analysis; type: ADME, organism-based, Neoplasm, U-87MG ATCC; conditions: in vivo
Method in brief: as §1

[10] = system: Liver; assay: Drug uptake in liver of mouse xenografted with human U87WT cells expressing human wild type c-KIT at 100 uCi, iv after 60 to 120 mins by PET analysis; type: ADME, organism-based; conditions: in vivo
Method in brief: as §1

[11] = system: Intestine; assay: Drug uptake in intestine of mouse xenografted with human K562 cells expressing Bcr-Abl at 100 uCi, iv after 60 to 120 mins by PET analysis; type: ADME, organism-based; conditions: in vivo
Method in brief: as §1

[12] = system: K562; assay: Drug uptake in human K562 cells expressing Bcr-Abl after 1 to 2 hrs; type: ADME, cell-based
[13] = system: K562; assay: Drug uptake in human K562 cells expressing Bcr-Abl after 30 to 210 mins in presence of unlabelled STI-571; type: ADME, cell-based
[14] = Drug uptake in mouse right shoulder xenografted with human U87WT cells expressing human wild type c-KIT at 100 uCi, iv after 15 to 120 mins by PET analysis; type: ADME, organism-based; conditions: in vivo
Method in brief: as §1

[15] = Drug uptake in mouse right shoulder xenografted with human K562 cells expressing Bcr-Abl at 100 uCi, iv after 15 to 120 mins by PET analysis; type: ADME, organism-based; conditions: in vivo
Method in brief: as §1

[16] = system: K562; assay: Drug uptake in human K562 cells expressing Bcr-Abl after 30 mins; type: ADME, cell-based; conditions: k562, 0.5 h
[17] = system: Tumour; assay: Drug uptake in tumor of mouse xenografted with human K562 cells expressing Bcr-Abl at 100 uCi, iv after 60 to 120 mins by PET analysis; type: ADME, organism-based, Neoplasm; conditions: in vivo
Method in brief: as §1

[18] = system: K562; assay: Drug uptake in human K562 cells expressing Bcr-Abl incubated for 1 to 2 hrs measured after drug washout; type: ADME, cell-based
[19] = system: Liver; assay: Drug uptake in liver of mouse xenografted with human U87 cells at 100 uCi, iv after 60 to 120 mins by PET analysis; type: ADME, organism-based, U-87MG ATCC; conditions: in vivo
Method in brief: as §1

[20] = Drug uptake in human U87WT cells expressing human wild type c-KIT after 1 to 2 hrs; type: ADME, cell-based
Method in brief: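 Cells were incubated with [18F]STI-571, and tracer accumulation and washout were measured at 1 and 2 h. U87WT cells were made by retroviral transduction of U87 cells with wild-type human c-KIT receptor. Specificity was tested by blocking with excess unlabelled STI-571.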

[21] = Drug uptake in mouse digestive tract xenografted with human U87 cells at 100 uCi, iv after 15 to 120 mins by PET analysis; type: ADME, organism-based, U-87MG ATCC; conditions: in vivo
Method in brief: as §1

[22] = system: Intestine; assay: Drug uptake in intestine of mouse xenografted with human U87WT cells expressing human wild type c-KIT after 45 mins by PET analysis; type: ADME, tissue-based; conditions: in vivo, 0.75 h
[23] = system: Intestine; assay: Drug uptake in intestine of mouse xenografted with human U87 cells after 45 mins by PET analysis; type: ADME, U-87MG ATCC; conditions: in vivo, 0.75 h
[24] = system: Mus musculus; assay: Drug uptake in mouse xenografted with human K562 cells expressing Bcr-Abl after 45 mins by PET analysis; type: ADME, organism-based; conditions: in vivo, 0.75 h
[25] = biological target: Bcr/Abl fusion protein (Homo sapiens, UniProt P00519); assay: Inhibition of Bcr-Abl (unknown origin) phosphorylation by spectrophotometric assay; type: protein assay
Sequence of Bcr/Abl fusion protein (P00519 whole entry, the tested form may be a part): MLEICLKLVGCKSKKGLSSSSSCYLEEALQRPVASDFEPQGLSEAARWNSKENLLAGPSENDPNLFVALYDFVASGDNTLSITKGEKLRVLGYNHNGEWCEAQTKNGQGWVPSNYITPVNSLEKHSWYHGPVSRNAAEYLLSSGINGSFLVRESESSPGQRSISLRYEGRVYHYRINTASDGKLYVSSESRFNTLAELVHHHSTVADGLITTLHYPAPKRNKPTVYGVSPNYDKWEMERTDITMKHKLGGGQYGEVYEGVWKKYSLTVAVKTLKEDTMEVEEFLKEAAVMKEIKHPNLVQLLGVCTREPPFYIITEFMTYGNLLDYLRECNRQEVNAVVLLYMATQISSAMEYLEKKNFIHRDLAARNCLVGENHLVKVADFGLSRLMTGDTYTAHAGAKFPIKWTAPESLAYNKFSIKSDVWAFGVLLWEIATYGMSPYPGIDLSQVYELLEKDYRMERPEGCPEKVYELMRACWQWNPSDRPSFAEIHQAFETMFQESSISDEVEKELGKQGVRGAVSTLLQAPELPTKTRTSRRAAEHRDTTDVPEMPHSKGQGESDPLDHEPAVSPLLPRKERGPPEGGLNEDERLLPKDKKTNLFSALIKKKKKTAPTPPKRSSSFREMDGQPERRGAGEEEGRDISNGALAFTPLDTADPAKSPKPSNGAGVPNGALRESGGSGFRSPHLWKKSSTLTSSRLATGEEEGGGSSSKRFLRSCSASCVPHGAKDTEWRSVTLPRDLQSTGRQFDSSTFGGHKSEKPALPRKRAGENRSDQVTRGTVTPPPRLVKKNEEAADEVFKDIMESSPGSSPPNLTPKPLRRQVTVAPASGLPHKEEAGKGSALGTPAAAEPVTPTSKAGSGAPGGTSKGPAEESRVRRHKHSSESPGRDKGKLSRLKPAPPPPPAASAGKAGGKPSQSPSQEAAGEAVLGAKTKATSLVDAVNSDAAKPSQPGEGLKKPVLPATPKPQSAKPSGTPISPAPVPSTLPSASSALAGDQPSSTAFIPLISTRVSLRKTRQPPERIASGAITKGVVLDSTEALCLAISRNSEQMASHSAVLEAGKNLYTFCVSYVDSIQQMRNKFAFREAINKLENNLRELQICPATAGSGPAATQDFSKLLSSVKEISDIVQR
Sequence of Bcr/Abl fusion protein (P11274 whole entry, further chain, the tested form may be a part): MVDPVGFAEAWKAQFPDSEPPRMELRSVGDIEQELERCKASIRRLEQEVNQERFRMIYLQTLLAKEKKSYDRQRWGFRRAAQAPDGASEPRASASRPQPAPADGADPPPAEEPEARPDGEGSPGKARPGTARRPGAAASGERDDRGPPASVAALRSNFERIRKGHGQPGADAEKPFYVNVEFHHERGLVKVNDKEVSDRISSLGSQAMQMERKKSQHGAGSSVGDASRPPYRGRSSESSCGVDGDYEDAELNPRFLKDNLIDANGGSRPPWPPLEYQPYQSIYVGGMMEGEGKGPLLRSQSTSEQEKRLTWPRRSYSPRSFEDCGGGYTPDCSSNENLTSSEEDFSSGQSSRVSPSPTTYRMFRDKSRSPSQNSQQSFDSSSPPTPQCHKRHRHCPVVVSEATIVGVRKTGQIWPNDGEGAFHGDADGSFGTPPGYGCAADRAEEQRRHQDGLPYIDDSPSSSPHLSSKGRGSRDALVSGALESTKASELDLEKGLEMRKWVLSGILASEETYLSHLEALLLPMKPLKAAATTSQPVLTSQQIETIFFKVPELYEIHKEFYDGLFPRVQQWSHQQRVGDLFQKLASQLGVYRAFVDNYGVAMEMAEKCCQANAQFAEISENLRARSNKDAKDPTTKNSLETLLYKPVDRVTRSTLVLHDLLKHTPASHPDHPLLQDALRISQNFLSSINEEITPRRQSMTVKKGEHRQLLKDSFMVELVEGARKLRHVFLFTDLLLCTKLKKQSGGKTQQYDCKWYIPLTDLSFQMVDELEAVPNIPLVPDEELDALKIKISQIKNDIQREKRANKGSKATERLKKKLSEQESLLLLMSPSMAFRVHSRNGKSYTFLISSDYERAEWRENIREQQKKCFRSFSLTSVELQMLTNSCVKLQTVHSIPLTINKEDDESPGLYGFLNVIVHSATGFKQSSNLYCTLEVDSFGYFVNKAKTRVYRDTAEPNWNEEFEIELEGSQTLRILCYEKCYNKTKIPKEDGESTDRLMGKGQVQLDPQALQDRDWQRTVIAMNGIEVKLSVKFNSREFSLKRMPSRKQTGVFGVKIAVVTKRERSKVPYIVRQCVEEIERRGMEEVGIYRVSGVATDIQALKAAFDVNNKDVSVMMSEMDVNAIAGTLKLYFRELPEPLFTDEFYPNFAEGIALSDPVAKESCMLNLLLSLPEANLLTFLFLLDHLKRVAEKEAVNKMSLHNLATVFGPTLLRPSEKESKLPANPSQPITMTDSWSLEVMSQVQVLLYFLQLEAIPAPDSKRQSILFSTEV

SMILES: OC[C@H]1O[C@@H](O)[C@H]([18F])[C@@H](O)[C@@H]1O [FLUDEOXYGLUCOSE-F18]
Drug uptake [22]: Active | Drug uptake [23]: Active | Drug uptake [24]: Active

SMILES: Cc1ccc(NC(=O)c2ccc(CN3CCN(Cc4ccc(I)cc4)CC3)cc2)cc1Nc1nccc(-c2cccnc2)n1
IC50 [25]: 739 nM

Other lines, results leading:

Drug uptake [1]: Not Active | Drug uptake [2]: Active | Drug uptake [3]: Active | Drug uptake [4]: Active | Drug uptake [5]: Active | Drug uptake [6]: Active | Drug uptake [7]: Active | Drug uptake [8]: Active | Drug uptake [9]: Active | Drug uptake [10]: Active | Drug uptake [11]: Active | Drug uptake [12]: Active | Drug uptake [13]: Not Active | Drug uptake [14]: Active | Drug uptake [15]: Active | Drug uptake [16]: Active | Drug uptake [17]: Active | Drug uptake [18]: Active | Drug uptake [19]: Active | Drug uptake [20]: Not Active | Drug uptake [21]: Active
SMILES: Cc1ccc(NC(=O)c2ccc(CN3CCN(CC[18F])CC3)cc2)cc1Nc1nccc(-c2cccnc2)n1

IC50 [25]: 7080 nM
SMILES: Cc1ccc(NC(=O)c2ccc(CN3CCN(CCO)CC3)cc2)cc1Nc1nccc(-c2cccnc2)n1

IC50 [25]: 1380 nM
SMILES: Cc1ccc(NC(=O)c2ccc(CN3CCN(CCF)CC3)cc2)cc1Nc1nccc(-c2cccnc2)n1
